Measured values: ChEMBL document CHEMBL3351600, “Sulfur, selenium and tellurium pseudopeptides: synthesis and biological evaluation” (Bioorg Med Chem, 2014)
pIC50: −log10 of the molar value.

Columns and labels:
[1] = Growth inhibition of human UACC257 cells after 48 hrs; format: functional; conditions: UACC-257, 48 h
How it was run: (§1)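 Run by the NCI 58-cell-line screen under its standard cytotoxicity protocol. Compounds were first tested at a single dose, then at five doses. Cells were exposed to compound for 48 h.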

[2] = system: MDA-MB-468; assay: Growth inhibition of human MDA-MB-468 cells after 48 hrs; format: functional; conditions: MDA-MB-468, 48 h
How it was run: (§2)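 NCI-60 human tumour cell line panel screen run at the US National Cancer Institute under its standard cytotoxicity protocol. It covers leukaemia, NSCLC, colon, CNS, melanoma, ovarian, renal, prostate and breast lines. An initial single-dose test was followed by five-dose testing with 48 h compound exposure.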

[3] = system: A-431; assay: Cytotoxicity against human A431 cells assessed as cell viability after 24 hrs incubation by MTT assay; format: functional, cell-based; conditions: A-431, 24 h
How it was run: (§3)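 Cell lines came from DSMZ; primary human fibroblasts served as non-cancer controls. Cells were grown in medium with 10% FCS, seeded at 50,000 cells/ml, and grown 2 days at 37 °C, 10% CO2. Serial dilutions were then added for 24 h. MTT (final 0.5 mg/ml) was added for 2 h. Formazan was pelleted, PBS-washed, dissolved in isopropanol/0.4% HCl and read at 590 nm. Two parallel experiments were run. IC50 was taken as the concentration giving 50% of untreated-control absorbance.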

[4] = system: ACHN; assay: Growth inhibition of human ACHN cells after 48 hrs; format: functional; how it was run: as §2
[5] = Growth inhibition of human SF295 cells after 48 hrs; format: functional; conditions: SF-295, 48 h; how it was run: as §2
[6] = Growth inhibition of human HOP92 cells after 48 hrs; format: functional; conditions: HOP-92, 48 h; how it was run: as §2
[7] = Growth inhibition of human EKVX cells after 48 hrs; format: functional; how it was run: as §2
[8] = Growth inhibition of human PC3 cells after 48 hrs; format: functional; conditions: PC-3, 48 h; how it was run: as §2
[9] = system: MCF7; assay: Growth inhibition of human MCF7 cells after 48 hrs; format: functional; conditions: MCF7, 48 h; how it was run: as §2
[10] = Growth inhibition of human BT549 cells after 48 hrs; format: functional; conditions: BT-549, 48 h; how it was run: as §2
[11] = system: HT-29; assay: Growth inhibition of human HT-29 cells after 48 hrs; format: functional; conditions: HT-29, 48 h; how it was run: as §2
[12] = system: Candida albicans; assay: Antimicrobial activity against Candida albicans assessed as inhibition at 20 ug/6 mm disk after 1 to 2 days by agar diffusion assay; format: functional
How it was run: (§4)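 Standard agar diffusion: 6-mm paper disks loaded with 20 µg of compound were placed on inoculated plates. Inhibition-zone diameter (mm) was read after 1 and 2 days of growth.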

[13] = system: MDA-MB-231; assay: Growth inhibition of human MDA-MB-231 cells after 48 hrs; format: functional; conditions: MDA-MB-231, 48 h; how it was run: as §2
[14] = system: KM12; assay: Growth inhibition of human KM12 cells after 48 hrs; format: functional; conditions: KM12, 48 h; how it was run: as §2
[15] = system: TK-10; assay: Growth inhibition of human TK10 cells after 48 hrs; format: functional; conditions: TK-10, 48 h; how it was run: as §1
[16] = Lipophilicity, log K of the compound by HPLC analysis
[17] = system: MDA-MB-435; assay: Growth inhibition of human MDA-MB-435 cells after 48 hrs; format: functional; conditions: MDA-MB-435, 48 h; how it was run: as §2
[18] = system: U-251; assay: Growth inhibition of human U251 cells after 48 hrs; format: functional; conditions: U-251, 48 h; how it was run: as §1
[19] = Growth inhibition of human SF539 cells after 48 hrs; format: functional; conditions: SF-539, 48 h; how it was run: as §2
[20] = system: Klebsiella pneumoniae; assay: Antimicrobial activity against Klebsiella pneumoniae assessed as inhibition at 20 ug/6 mm disk after 1 to 2 days by agar diffusion assay; format: functional; how it was run: as §4
[21] = system: MCF7; assay: Cytotoxicity against human MCF7 cells assessed as cell viability after 24 hrs incubation by MTT assay; format: functional, cell-based; conditions: MCF7, 24 h; how it was run: as §3
[22] = system: Pseudomonas aeruginosa; assay: Antimicrobial activity against Pseudomonas aeruginosa assessed as inhibition at 20 ug/6 mm disk after 1 to 2 days by agar diffusion assay; format: functional; how it was run: as §4
[23] = system: M14; assay: Growth inhibition of human M14 cells after 48 hrs; format: functional; conditions: M14, 48 h; how it was run: as §2
[24] = Growth inhibition of human MOLT4 cells after 48 hrs; format: functional; conditions: MOLT-4, 48 h; how it was run: as §2
[25] = system: Micrococcus luteus; assay: Antimicrobial activity against Micrococcus luteus assessed as inhibition at 20 ug/6 mm disk after 1 to 2 days by agar diffusion assay; format: functional; how it was run: as §4
[26] = system: K562; assay: Growth inhibition of human K562 cells after 48 hrs; format: functional; conditions: K562, 48 h; how it was run: as §2
[27] = system: T47D; assay: Growth inhibition of human T47D cells after 48 hrs; format: functional; how it was run: as §1
[28] = system: NCI-H522; assay: Growth inhibition of human NCI-H522 cells after 48 hrs; format: functional; conditions: NCI-H522, 48 h; how it was run: as §2
[29] = Growth inhibition of human OVCAR5 cells after 48 hrs; format: functional; conditions: OVCAR-5, 48 h; how it was run: as §2
[30] = Growth inhibition of human OVCAR3 cells after 48 hrs; format: functional; conditions: OVCAR-3, 48 h; how it was run: as §2
[31] = Cytotoxicity against human fibroblasts assessed as cell viability after 24 hrs incubation by MTT assay; format: cell-based; conditions: Fibroblast; how it was run: as §3
[32] = Growth inhibition of human HCT15 cells after 48 hrs; format: functional; conditions: HCT-15, 48 h; how it was run: as §2
[33] = Growth inhibition of human NCI-ADR-RES cells after 48 hrs; format: functional; how it was run: as §2
[34] = system: A498; assay: Growth inhibition of human A498 cells after 48 hrs; format: functional; conditions: A498, 48 h; how it was run: as §2
[35] = read-out: pLC50 (the source's name) (converted)

## CC1=C(SCCC(=O)OCC(=O)NCCC[Te]c2ccccc2)C(=O)c2ccccc2C1=O
[1]
  GI50: 2.75 µM
[1]; [35]
  CC50: 32.4 µM
[1]; read-out: pTGI (converted)
  TGI: 7.94 µM
other
  Retention_time: 0.928 min
[2]
  GI50: 1.66 µM
  LC50: 7.08 µM
[2]; read-out: pTGI (converted)
  TGI: 3.39 µM
[3]
  pIC50: 6.00
[4]
  GI50: 2.82 µM
  LC50: 40.7 µM
[4]; read-out: pTGI (converted)
  TGI: 11 µM
[5]
  GI50: 1.7 µM
[5]; [35]
  CC50: > 100 µM
[5]; read-out: pTGI (converted)
  TGI: 6.31 µM
[6]
  GI50: 1.58 µM
[6]; [35]
  CC50: 19.5 µM
[6]; read-out: pTGI (converted)
  TGI: 4.9 µM
[7]
  GI50: 1.12 µM
[7]; [35]
  CC50: 53.7 µM
[7]; read-out: pTGI (converted)
  TGI: 10.5 µM
[8]
  GI50: 2.4 µM
  LC50: 42.7 µM
[8]; read-out: pTGI (converted)
  TGI: 12 µM
[9]
  GI50: 2.95 µM
  LC50 (concentration killing 50% of cells): 57.5 µM
[9]; read-out: pTGI (converted)
  TGI: 12.3 µM
[10]
  GI50: 1.66 µM
  LC50 (concentration killing 50% of cells): 9.77 µM
[10]; read-out: pTGI (converted)
  TGI: 4.07 µM
[11]
  GI50: 3.31 µM
[11]; [35]
  CC50: > 100 µM
[11]; read-out: pTGI (converted)
  TGI: 11 µM
[12]
  diameter of the inhibition zone (DIZ): 0 mm
[13]
  GI50: 1.86 µM
  LC50: 9.55 µM
[13]; read-out: pTGI (converted)
  TGI: 4.27 µM
[14]
  GI50: 3.63 µM
[14]; [35]
  CC50: 52.5 µM
[14]; read-out: pTGI (converted)
  TGI: 12.6 µM
[15]
  GI50: 3.8 µM
  LC50: 38 µM
[15]; read-out: pTGI (converted)
  TGI: 12.9 µM
[16]
  log K: -0.56
[17]
  GI50: 4.27 µM
[17]; [35]
  CC50: 57.5 µM
[17]; read-out: pTGI (converted)
  TGI: 15.8 µM
[18]
  GI50: 3.16 µM
[18]; [35]
  CC50: 45.7 µM
[18]; read-out: pTGI (converted)
  TGI: 11.5 µM
[19]
  GI50: 2.09 µM
[19]; [35]
  CC50: 27.5 µM
[19]; read-out: pTGI (converted)
  TGI: 6.61 µM
[20]
  diameter of the inhibition zone (DIZ): 13 mm
[21]
  pIC50: 4.92
[22]
  diameter of the inhibition zone (DIZ): 12 mm
[23]
  GI50: 2.04 µM
[23]; [35]
  CC50: 17 µM
[23]; read-out: pTGI (converted)
  TGI: 5.13 µM
[24]
  GI50: 3.16 µM
[24]; [35]
  CC50: > 100 µM
[24]; read-out: pTGI (converted)
  TGI: 9.77 µM
[25]
  diameter of the inhibition zone (DIZ): 11 mm
[26]
  GI50: 3.55 µM
[26]; [35]
  CC50: > 100 µM
[26]; read-out: pTGI (converted)
  TGI: 34.7 µM
[27]
  GI50: 2 µM
  LC50: > 100 µM
[27]; read-out: pTGI (converted)
  TGI: 5.75 µM
[28]
  GI50: 2.51 µM
[28]; [35]
  CC50: 47.9 µM
[28]; read-out: pTGI (converted)
  TGI: 10.2 µM
[29]
  GI50: 2.75 µM
  LC50: 38 µM
[29]; read-out: pTGI (converted)
  TGI: 8.51 µM
[30]
  GI50: 2.63 µM
[30]; [35]
  CC50: 15.5 µM
[30]; read-out: pTGI (converted)
  TGI: 5.5 µM
[31]
  pIC50: 4.89
[32]
  GI50: 2.57 µM
[32]; [35]
  CC50: 77.6 µM
[32]; read-out: pTGI (converted)
  TGI: 12 µM
[33]
  GI50: 2.69 µM
  LC50: 55 µM
[33]; read-out: pTGI (converted)
  TGI: 10.2 µM
[34]
  GI50: 2 µM
  LC50: 30.2 µM
[34]; read-out: pTGI (converted)
  TGI: 7.41 µM
